Measurements from ChEMBL document CHEMBL1155016, “Locking the two ends of tetrapeptidic HTLV-I protease inhibitors inside the enzyme” (Bioorg Med Chem, 2008).
Starred links: 1 amine or outer side, 2 acyl side, 3 side chain; linkers in the order of their positions; H or OH if unused. Non-standard residues stand in square brackets, D forms with d. Residues, ends and D or L forms follow the SMILES beside them. X1 = O=C([C@@H](O)[C@H](Cc1ccccc1)N[*:1])[*:2]; Thz(5,5-Me2) = CC1(C)SCN[C@@H]1C(=O)O

Assays:
[1] = target: Protease (Human immunodeficiency virus 1) (UniProt Q9YQ12); assay: Inhibition of HIV1 protease at 50 nM
Protease = Protease (Human T-cell leukemia virus type I, UniProt Q82134, L40I); assay: Inhibition of HTLV1 protease L40I mutant
Outline: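 HTLV-I protease carrying the L40I substitution, which blocks autolysis and stabilises the enzyme; run by the group's earlier reported protocol; potency given as IC50 in nM.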

Protease (Human immunodeficiency virus 1), sequence (Q9YQ12 as listed by the source): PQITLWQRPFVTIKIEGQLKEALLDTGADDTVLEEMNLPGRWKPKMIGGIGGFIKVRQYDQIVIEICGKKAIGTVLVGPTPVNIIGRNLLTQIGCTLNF
Protease, sequence (Q82134 entry or part of it L40I): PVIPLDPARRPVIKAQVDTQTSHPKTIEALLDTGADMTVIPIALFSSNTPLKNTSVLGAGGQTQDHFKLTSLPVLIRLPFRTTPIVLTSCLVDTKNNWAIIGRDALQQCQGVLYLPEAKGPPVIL

CC(NC(=O)[C@H]1N(C(=O)[C@@H](O)[C@H](Cc2ccccc2)NC(=O)[C@@H](NC(=O)[C@@H](NC(=O)C2CC2)c2ccccc2)C(C)(C)C)CSC1(C)C)C(C)(C)C (some centres undefined)
inhibition [1]: > 98%
IC50 (Protease): 85 nM

CC(=O)N[C@H](C(=O)N[C@H](C(=O)N[C@@H](Cc1ccccc1)[C@H](O)C(=O)N1CSC(C)(C)[C@H]1C(=O)NCC1CC1)C(C)(C)C)c1ccccc1
inhibition [1]: > 98%
IC50 (Protease): 146 nM

CC(NC(=O)[C@H]1N(C(=O)[C@@H](O)[C@H](Cc2ccccc2)NC(=O)[C@@H](NC(=O)[C@@H](N)c2ccccc2)C(C)(C)C)CSC1(C)C)C(C)(C)C (some centres undefined)
inhibition [1]: > 98%
IC50 (Protease): 156 nM

CC(C)CCNC(=O)[C@H]1N(C(=O)[C@@H](O)[C@H](Cc2ccccc2)NC(=O)[C@@H](NC(=O)[C@@H](N)c2ccccc2)C(C)(C)C)CSC1(C)C
inhibition [1]: > 98%
IC50 (Protease): 372 nM

CC(C)C(=O)N[C@H](C(=O)N[C@H](C(=O)N[C@@H](Cc1ccccc1)[C@H](O)C(=O)N1CSC(C)(C)[C@H]1C(=O)NCC(C)(C)C)C(C)(C)C)c1ccccc1
inhibition [1]: > 98%
IC50 (Protease): 78 nM

CC(=O)N[C@H](C(=O)N[C@H](C(=O)N[C@@H](Cc1ccccc1)[C@H](O)C(=O)N1CSC(C)(C)[C@H]1C(=O)NCC(C)(C)C)C(C)(C)C)c1ccccc1
inhibition [1]: > 98%
IC50 (Protease): 113 nM

CSCC[C@H](NC(=O)[C@@H](NC(=O)[C@@H]1CCCN1C(=O)[C@@H](O)[C@H](Cc1ccccc1)NC(=O)[C@@H](NC(=O)[C@H](CCC(N)=O)NC(=O)[C@@H]1CCCN1)C(C)C)C(C)C)C(=O)N[C@@H](Cc1cnc[nH]1)C(=O)O
inhibition [1]: > 98%
IC50 (Protease): 159 nM

CC(C)(C)C(=O)N[C@H](C(=O)N[C@H](C(=O)N[C@@H](Cc1ccccc1)[C@H](O)C(=O)N1CSC(C)(C)[C@H]1C(=O)NCC1CC1)C(C)(C)C)c1ccccc1
inhibition [1]: > 98%
IC50 (Protease): 187 nM

CC(C)(C)CNC(=O)[C@H]1N(C(=O)[C@@H](O)[C@H](Cc2ccccc2)NC(=O)[C@@H](NC(=O)[C@@H](N)c2ccccc2)C(C)(C)C)CSC1(C)C
inhibition [1]: > 98%
IC50 (Protease): 180 nM

CC(C)C(=O)N[C@H](C(=O)N[C@H](C(=O)N[C@@H](Cc1ccccc1)[C@H](O)C(=O)N1CSC(C)(C)[C@H]1C(=O)NC(C)C(C)C)C(C)(C)C)c1ccccc1 (some centres undefined)
inhibition [1]: > 98%
IC50 (Protease): 122 nM

CC(C)(C)[C@H](NC(=O)[C@@H](N)c1ccccc1)C(=O)N[C@@H](Cc1ccccc1)[C@H](O)C(=O)N1CSC(C)(C)[C@H]1C(=O)NCC1CC1
inhibition [1]: > 98%
IC50 (Protease): 928 nM

CCCC(=O)N[C@H](C(=O)N[C@H](C(=O)N[C@@H](Cc1ccccc1)[C@H](O)C(=O)N1CSC(C)(C)[C@H]1C(=O)NCC(C)(C)C)C(C)(C)C)c1ccccc1
inhibition [1]: > 98%
IC50 (Protease): 74 nM

CC(=O)N[C@H](C(=O)N[C@H](C(=O)N[C@@H](Cc1ccccc1)[C@H](O)C(=O)N1CSC(C)(C)[C@H]1C(=O)NCC(C)C)C(C)(C)C)c1ccccc1
inhibition [1]: > 98%
IC50 (Protease): 107 nM

C=CCCC(=O)N[C@H](C(=O)N[C@H](C(=O)N[C@@H](Cc1ccccc1)[C@H](O)C(=O)N1CSC(C)(C)[C@H]1C(=O)NC(C)C(C)C)C(C)(C)C)c1ccccc1 (some centres undefined)
inhibition [1]: > 98%
IC50 (Protease): 87 nM

CCCC(=O)N[C@H](C(=O)N[C@H](C(=O)N[C@@H](Cc1ccccc1)[C@H](O)C(=O)N1CSC(C)(C)[C@H]1C(=O)NC(C)C(C)C)C(C)(C)C)c1ccccc1 (some centres undefined)
inhibition [1]: > 98%
IC50 (Protease): 659 nM

CC(C)CC(=O)N[C@H](C(=O)N[C@H](C(=O)N[C@@H](Cc1ccccc1)[C@H](O)C(=O)N1CSC(C)(C)[C@H]1C(=O)NC(C)C(C)(C)C)C(C)(C)C)c1ccccc1 (some centres undefined)
inhibition [1]: > 98%
IC50 (Protease): 84 nM

CC[C@H](C)[C@H](NC(C)=O)C(=O)N[C@H](C(=O)N[C@@H](Cc1ccccc1)[C@H](O)C(=O)N1CSC(C)(C)[C@H]1C(=O)N[C@H](C(=O)N[C@@H](CCSC)C(N)=O)[C@@H](C)CC)[C@@H](C)CC (Ac-II[X1][Thz(5,5-Me2)]IM-NH2)
inhibition [1]: > 98%
IC50 (Protease): 88 nM

CCCC(=O)N[C@H](C(=O)N[C@H](C(=O)N[C@@H](Cc1ccccc1)[C@H](O)C(=O)N1CSC(C)(C)[C@H]1C(=O)NCCC(C)C)C(C)(C)C)c1ccccc1
inhibition [1]: > 98%
IC50 (Protease): 95 nM

CC(C)CC(=O)N[C@H](C(=O)N[C@H](C(=O)N[C@@H](Cc1ccccc1)[C@H](O)C(=O)N1CSC(C)(C)[C@H]1C(=O)NCC(C)(C)C)C(C)(C)C)c1ccccc1
inhibition [1]: > 98%
IC50 (Protease): 82 nM

CC(=O)N[C@H](C(=O)N[C@H](C(=O)N[C@@H](Cc1ccccc1)[C@H](O)C(=O)N1CSC(C)(C)[C@H]1C(=O)NC(C)C(C)C)C(C)(C)C)c1ccccc1 (some centres undefined)
inhibition [1]: > 98%
IC50 (Protease): 136 nM

CC(C)CC(=O)N[C@H](C(=O)N[C@H](C(=O)N[C@@H](Cc1ccccc1)[C@H](O)C(=O)N1CSC(C)(C)[C@H]1C(=O)NCC1CC1)C(C)(C)C)c1ccccc1
inhibition [1]: > 98%
IC50 (Protease): 132 nM

CCCC(=O)N[C@H](C(=O)N[C@H](C(=O)N[C@@H](Cc1ccccc1)[C@H](O)C(=O)N1CSC(C)(C)[C@H]1C(=O)NC(C)C(C)(C)C)C(C)(C)C)c1ccccc1 (some centres undefined)
inhibition [1]: > 98%
IC50 (Protease): 94 nM

CC(C)C(C)NC(=O)[C@H]1N(C(=O)[C@@H](O)[C@H](Cc2ccccc2)NC(=O)[C@@H](NC(=O)[C@@H](NC(=O)C(C)(C)C)c2ccccc2)C(C)(C)C)CSC1(C)C (some centres undefined)
inhibition [1]: > 98%
IC50 (Protease): 133 nM

CC(C)C(C)NC(=O)[C@H]1N(C(=O)[C@@H](O)[C@H](Cc2ccccc2)NC(=O)[C@@H](NC(=O)[C@@H](NC(=O)C2CC2)c2ccccc2)C(C)(C)C)CSC1(C)C (some centres undefined)
inhibition [1]: > 98%
IC50 (Protease): 90 nM

CCCC(=O)N[C@H](C(=O)N[C@H](C(=O)N[C@@H](Cc1ccccc1)[C@H](O)C(=O)N1CSC(C)(C)[C@H]1C(=O)NCC1CC1)C(C)(C)C)c1ccccc1
inhibition [1]: > 98%
IC50 (Protease): 113 nM

CC(C)C(C)NC(=O)[C@H]1N(C(=O)[C@@H](O)[C@H](Cc2ccccc2)NC(=O)[C@@H](NC(=O)[C@@H](N)c2ccccc2)C(C)(C)C)CSC1(C)C (some centres undefined)
inhibition [1]: > 98%
IC50 (Protease): 354 nM

CC(C)(C)CNC(=O)[C@H]1N(C(=O)[C@@H](O)[C@H](Cc2ccccc2)NC(=O)[C@@H](NC(=O)[C@@H](NC(=O)C2CC2)c2ccccc2)C(C)(C)C)CSC1(C)C
inhibition [1]: > 98%
IC50 (Protease): 86 nM

CC(C)CNC(=O)[C@H]1N(C(=O)[C@@H](O)[C@H](Cc2ccccc2)NC(=O)[C@@H](NC(=O)[C@@H](NC(=O)CC(C)C)c2ccccc2)C(C)(C)C)CSC1(C)C
inhibition [1]: > 98%
IC50 (Protease): 102 nM

CCCC(=O)N[C@H](C(=O)N[C@H](C(=O)N[C@@H](Cc1ccccc1)[C@H](O)C(=O)N1CSC(C)(C)[C@H]1C(=O)NCC(C)C)C(C)(C)C)c1ccccc1
inhibition [1]: > 98%
IC50 (Protease): 104 nM

CC(C)CNC(=O)[C@H]1N(C(=O)[C@@H](O)[C@H](Cc2ccccc2)NC(=O)[C@@H](NC(=O)[C@@H](NC(=O)C2CC2)c2ccccc2)C(C)(C)C)CSC1(C)C
inhibition [1]: > 98%
IC50 (Protease): 97 nM

CC(C)CNC(=O)[C@H]1N(C(=O)[C@@H](O)[C@H](Cc2ccccc2)NC(=O)[C@@H](NC(=O)[C@@H](N)c2ccccc2)C(C)(C)C)CSC1(C)C
inhibition [1]: > 98%
IC50 (Protease): 332 nM

CCC(=O)N[C@H](C(=O)N[C@H](C(=O)N[C@@H](Cc1ccccc1)[C@H](O)C(=O)N1CSC(C)(C)[C@H]1C(=O)NCC(C)C)C(C)(C)C)c1ccccc1
inhibition [1]: > 98%
IC50 (Protease): 105 nM
